Test results reported in ChEMBL document CHEMBL3351758, “Inhibition of cancer-associated mutant isocitrate dehydrogenases: synthesis, structure-activity relationship, and selective antitumor activity” (J Med Chem, 2014).

Tests used:
MDCK [1] = experiment: Permeability from apical to basolateral side in MDCK cells expressing MDR1 at 10 uM incubated at 37 degC for 90 mins by LC/MS/MS method; type: ADME, cell-based, Canis lupus familiaris; details: dog, 1.5 h
In short: (§1)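 MDCK-MDR1 monolayers were used 3–4 days after seeding on 0.4 μm Transwell filters, only if TEER exceeded 1000 Ω·cm² before and after the run. They were preincubated 30 min in HBSS with 50 mM HEPES, pH ≈ 7.4. Donor got 10 μM compound (final, 0.1% DMSO), then 90 min at 37 °C. Both sides were sampled and quantified by LC-MS/MS SRM. Papp = dQ/dt/(A·C0).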

MDCK [2] = experiment: Permeability from basolateral to apical side in MDCK cells expressing MDR1 at 10 uM incubated at 37 degC for 90 mins by LC/MS/MS method; type: ADME, cell-based, Canis lupus familiaris; details: dog, 1.5 h; in short: as §1
MDCK [3] = experiment: Efflux ratio, ratio of permeability from basolateral side over apical to basolateral side in MDCK cells expressing MDR1 at 10 uM incubated at 37 degC for 90 mins by LC/MS/MS method; type: ADME, cell-based, Canis lupus familiaris; details: dog, 1.5 h
In short: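 MDCK-MDR1 monolayers (passage 24–33, seeded at 60000 cells/cm² on Transwell filters) were used 3–4 days post-seeding if TEER stayed >1000 Ω·cm². After 30 min preincubation in HBSS/50 mM HEPES pH ≈7.4, compound was added to the donor side (10 μM initial, 0.1% DMSO) A→B or B→A, 37 °C, 90 min. LC-MS/MS SRM quantification; Papp = dQ/dt/(A·C0).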

[4] = Inhibition of neurosphere formation of human BT142 cells by CCK8 assay; type: functional, cell-based
In short: (§2)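 Neurosphere cultures grown serum-free at 37 °C, 5% CO2 (neurobasal medium, N2/B27, bFGF and EGF 50 ng/mL each, penicillin/streptomycin). BXD lines come from patient-tumour orthotopic xenografts; BT-142 carries endogenous IDH1 R132H and gets extra supplements (PDGF-AA, insulin, transferrin, others). 2000 cells/well were exposed to 0.002, 0.02, 0.2, 2 or 20 μM for up to 13 days. CCK-8 viability was read on days 4, 7, 10 and 13.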

[5] = Inhibition of neurosphere formation of […] BXD4687 cells by CCK8 assay; type: functional, cell-based; in short: as §2
[6] = Inhibition of neurosphere formation of […] BXD3752 cells by CCK8 assay; type: functional, cell-based; in short: as §2
[7] = Inhibition of cell proliferation of human WI38 cells by CCK8 assay; type: functional, cell-based; details: WI-38
[8] = Inhibition of neurosphere formation of human BT142 cells at 2 uM by CCK8 assay; type: functional; in short: as §2
[9] = Inhibition of neurosphere formation of human BT142 cells at 20 uM by CCK8 assay; type: functional
In short: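 BT-142 glioma cells (endogenous IDH1 R132H) grown as neurospheres in serum-free neurobasal/N2/B27 medium with bFGF, EGF, PDGF-AA and other supplements. 2000 cells/well treated for up to 13 days. Viability by CCK-8 at days 4, 7, 10 and 13.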

[10] = Cytotoxicity against human HT1080 cells up to 30 uM; type: cell-based; details: ht-1080
[11] = molecular target: Isocitrate dehydrogenase [NADP] cytoplasmic (Homo sapiens, UniProt O75874, R132H); experiment: Inhibition of human IDH1 R132H mutant expressed in Escherichia coli BL21-CodonPlus assessed as reduction in NADPH consumption
[12] = molecular target: Isocitrate dehydrogenase [NADP] cytoplasmic (Homo sapiens, UniProt O75874); experiment: Inhibition of wild type human IDH1 expressed in Escherichia coli BL21-CodonPlus assessed as NADPH production
[13] = Selectivity index, ratio of EC50 for human BXD3752 cells to EC50 for human BT142 cells
[14] = Selectivity index, ratio of EC50 for human BXD4687 cells to EC50 for human BT142 cells

Sequence of Isocitrate dehydrogenase [NADP] cytoplasmic (Homo sapiens, UniProt O75874) (O75874 whole entry): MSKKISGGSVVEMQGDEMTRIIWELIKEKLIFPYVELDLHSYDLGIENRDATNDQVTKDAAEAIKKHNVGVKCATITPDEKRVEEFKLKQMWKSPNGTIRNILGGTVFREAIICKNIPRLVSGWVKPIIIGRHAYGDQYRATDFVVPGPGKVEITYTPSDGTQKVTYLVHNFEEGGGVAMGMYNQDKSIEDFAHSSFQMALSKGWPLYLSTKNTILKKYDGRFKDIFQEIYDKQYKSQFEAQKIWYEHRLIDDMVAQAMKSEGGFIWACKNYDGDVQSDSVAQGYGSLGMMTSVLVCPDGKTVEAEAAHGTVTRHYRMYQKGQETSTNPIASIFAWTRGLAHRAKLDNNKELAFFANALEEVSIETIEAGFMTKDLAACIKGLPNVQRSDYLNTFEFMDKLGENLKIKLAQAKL
Sequence of Isocitrate dehydrogenase [NADP] cytoplasmic (Homo sapiens, UniProt O75874, R132H) (O75874 2-414 R132H limits assumed): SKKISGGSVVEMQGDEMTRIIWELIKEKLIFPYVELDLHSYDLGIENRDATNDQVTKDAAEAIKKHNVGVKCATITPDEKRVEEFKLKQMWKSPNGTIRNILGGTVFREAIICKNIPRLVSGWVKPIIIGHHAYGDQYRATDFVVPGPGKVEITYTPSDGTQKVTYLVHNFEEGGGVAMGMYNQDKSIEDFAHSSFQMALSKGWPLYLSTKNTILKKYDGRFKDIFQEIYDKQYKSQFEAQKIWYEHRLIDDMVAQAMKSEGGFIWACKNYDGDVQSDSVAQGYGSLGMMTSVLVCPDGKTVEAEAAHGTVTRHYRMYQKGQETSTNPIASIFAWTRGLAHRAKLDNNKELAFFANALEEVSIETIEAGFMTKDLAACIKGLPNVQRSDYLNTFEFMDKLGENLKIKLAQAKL

For Cc1ccccc1C(C(=O)NC1CCCCC1)N(C(=O)Cn1ccnc1C)c1cccc(F)c1 (configuration not stated), the permeability (MDCK [1]) was 1.5 nm/s, the permeability (MDCK [2]) was 104 nm/s and the Ratio (MDCK [3]) was 72.6. For the same compound, the EC50 [4] was greater than 20 µM, the EC50 [5] was greater than 20 µM and the EC50 [6] was greater than 20 µM. It also gave an EC50 [7] greater than 50 µM, an inhibition at 2 µM [8] of 40% and an inhibition at 20 µM [9] of 40%.
For Cc1cc(Cc2ccccc2)n(O)c(=O)c1, the Activity [10] was “Non-toxic”, the permeability (MDCK [1]) was 54.5 nm/s and the permeability (MDCK [2]) was 63.4 nm/s. It also gave an EC50 [4] of 0.37 µM, an EC50 [5] of 6.8 µM and an EC50 [6] of 5.9 µM.
With Cc1cc(Cc2ccc(O)cc2)n(O)c(=O)c1 the Activity [10] was “Non-toxic”.
With O=c1cccc(Cc2ccccc2)n1O the Activity [10] was “Non-toxic”.
With CC(C)c1cc(Cc2ccccc2)n(O)c(=O)c1 the Activity [10] was “Non-toxic”.
Work on Cc1cc(Cc2ccccc2O)n(O)c(=O)c1 yielded a Ki [11] of 0.65 µM.
In the case of O=c1ccc(CCc2ccccc2)cn1O, the Ki [11] is reported as greater than 50 µM.
With O=c1ccc(CCCc2ccccc2)cn1O the Ki [11] was greater than 50 µM.
For O=c1ccc(Oc2ccccc2)cn1O, the Ki [11] was 46 µM.
For O=C(NO)c1ccc(=O)n(O)c1, the Ki [11] was greater than 50 µM.
Compound O=C(NCc1ccccc1)c1ccc(=O)n(O)c1 has a Ki [11] greater than 50 µM.
Work on O=C(Cc1ccccc1)Nc1ccc(=O)n(O)c1 yielded a Ki [11] greater than 50 µM.
Work on O=c1cccc(-c2ccccc2)n1O yielded a Ki [11] greater than 50 µM.
In the case of CC(c1ccccc1)c1cccc(=O)n1O (configuration not stated), the Ki [11] is reported as greater than 50 µM.
In the case of O=c1cccc(CCc2ccccc2)n1O, the Ki [11] is reported as 10 µM.
In the case of COC(=O)c1ccc(CCc2cccc(=O)n2O)cc1, the Ki [11] is reported as 27 µM.
O=C(NO)c1cccc(=O)n1O gave a Ki [11] of 4.5 µM and a Ki [12] greater than 50 µM.
For Cc1cc(COc2ccccc2)n(O)c(=O)c1, the Ki [11] was 0.87 µM.
Cc1ccn(O)c(=O)c1Cc1ccccc1 showed a Ki [11] of 9.5 µM.
Compound COc1cccc(Cc2c(C)ccn(O)c2=O)c1 has a Ki [11] of 16.2 µM.
For Cc1ccn(O)c(=O)c1Cc1cccc(O)c1, the Ki [11] was 13.6 µM.
With O=c1cc(O)cc(Cc2ccccc2)n1O the Ki [11] was 0.38 µM and the Activity [10] was “Non-toxic”.
In the case of COc1cc(Cc2ccccc2)n(O)c(=O)c1, the Ki [11] is reported as 5.5 µM.
O=c1cc(CO)cc(Cc2ccccc2)n1O showed a Ki [11] of 5.6 µM.
Work on CC(=O)OCc1cc(Cc2ccccc2)n(O)c(=O)c1 yielded a Ki [11] of 4.5 µM.
COc1ccc(Cc2cc(C)cc(=O)n2O)cc1 gave a Ki [11] of 0.56 µM.
For COc1cccc(Cc2cc(C)cc(=O)n2O)c1, the Ki [11] was 0.15 µM, the Activity [10] was “Non-toxic” and the permeability (MDCK [1]) was 53.9 nm/s. For the same compound, the permeability (MDCK [2]) was 88.8 nm/s, the Ratio (MDCK [3]) was 1.7 and the EC50 [4] was 0.63 µM. The EC50 [5] was 1.2 µM, the EC50 [6] was 2.5 µM and the EC50 [7] was greater than 50 µM. It also gave a Ki [12] greater than 30 µM.
In the case of Cc1cc(Cc2cccc(O)c2)n(O)c(=O)c1, the Ki [11] is reported as 0.14 µM, the Activity [10] is reported as “Non-toxic” and the EC50 [4] is reported as 1.8 µM. For the same compound, the EC50 [5] was 7.5 µM, the EC50 [6] was 6.2 µM and the EC50 [7] was greater than 50 µM. It also gave a Ki [12] greater than 30 µM.
With COc1ccccc1Cc1cc(C)cc(=O)n1O the Ki [11] was 0.49 µM.
Cc1cc(Cc2cccc(F)c2)n(O)c(=O)c1 gave a Ki [11] of 2.2 µM.
Cc1cc(Cc2c(F)c(F)c(F)c(F)c2F)n(O)c(=O)c1 showed a Ki [11] of 2.2 µM.
Compound Cc1cc(Cc2ccc(C#N)cc2)n(O)c(=O)c1 has a Ki [11] of 12.5 µM.
Cc1cc(Cc2cccc(C#N)c2)n(O)c(=O)c1 gave a Ki [11] of 1.6 µM.
For Cc1cc(Cc2cccc(C(=O)O)c2)n(O)c(=O)c1, the Ki [11] was greater than 50 µM.
Cc1cc(Cc2cccc(C(N)=O)c2)n(O)c(=O)c1 showed a Ki [11] of 8.5 µM.
With Cc1cc(Cc2ccc(C(F)(F)F)cc2)n(O)c(=O)c1 the Ki [11] was 3.2 µM.
With Cc1cc(C)cc(Cc2cc(C)cc(=O)n2O)c1 the Ki [11] was 3.1 µM.
Cc1cc(Cc2ccsc2)n(O)c(=O)c1 showed a Ki [11] of 0.95 µM.
In the case of Cc1cc(Cc2cccc(-c3ccccc3)c2)n(O)c(=O)c1, the Ki [11] is reported as 0.6 µM.
Work on Cc1cc(Cc2ccc(Oc3ccccc3)cc2)n(O)c(=O)c1 yielded a Ki [11] of 0.75 µM.
For Cc1cc(Cc2cccc3ccccc23)n(O)c(=O)c1, the Ki [11] was 0.95 µM.
Compound COc1ccc2c(Cc3cc(C)cc(=O)n3O)cccc2c1 has a Ki [11] of 40.5 µM.
Work on Cc1cc(Cc2cccc3cc(O)ccc23)n(O)c(=O)c1 yielded a Ki [11] of 27.5 µM.
For Cc1cc(Cc2cc3ccccc3s2)n(O)c(=O)c1, the Ki [11] was 22.5 µM.
With COc1ccc(-c2ccc(Cc3cc(C)cc(=O)n3O)cc2)cc1 the Ki [11] was 0.34 µM, the Activity [10] was “Non-toxic” and the EC50 [4] was 0.26 µM. The EC50 [5] was 7.6 µM, the EC50 [6] was 2.8 µM and the EC50 [7] was greater than 50 µM. For the same compound, the “Ratio EC50” value [13] was greater than 10, the “Ratio EC50” value [14] was greater than 10 and the Ki [12] was 14 µM.
With Cc1cc(Cc2ccc(-c3ccc(O)cc3)cc2)n(O)c(=O)c1 the Ki [11] was 0.25 µM, the Activity [10] was “Non-toxic” and the EC50 [4] was 0.69 µM. It also gave an EC50 [5] of 16 µM, an EC50 [6] of 5.1 µM and an EC50 [7] greater than 50 µM. For the same compound, the Ki [12] was 15.2 µM.
With COc1cccc(-c2ccc(Cc3cc(C)cc(=O)n3O)cc2)c1 the Ki [11] was 0.14 µM, the Activity [10] was “Non-toxic” and the Ki [12] was 13 µM.
Cc1cc(Cc2ccc(-c3cccc(O)c3)cc2)n(O)c(=O)c1 showed a Ki [11] of 0.27 µM.
In the case of Cc1cc(Cc2cc(-c3ccccc3)cc(-c3ccccc3)c2)n(O)c(=O)c1, the Ki [11] is reported as 0.3 µM.
Cc1cc(Cc2ccccc2)n(N)c(=O)c1 showed a Ki [11] of 3.8 µM.
O=c1ccc(-c2ccccc2)cn1O [1-HYDROXY-5-PHENYLPYRIDIN-2(1H)-ONE] gave a Ki [11] of 50 µM.
Compound Cc1cc(C2CCCCC2)n(O)c(=O)c1 [CICLOPIROX] has a Ki [11] greater than 50 µM.
In the case of Cc1cc(C)n(O)c(=O)c1 [METIPIROX], the Ki [11] is reported as greater than 50 µM.
With Cn1nnc2c(C(N)=O)ncn2c1=O [TEMOZOLOMIDE] the EC50 [4] was greater than 50 µM, the EC50 [5] was greater than 50 µM and the EC50 [6] was greater than 50 µM.
